In ChEMBL document CHEMBL1157725 (Bioorg Med Chem, 2010):

Legend:
[1] = test system: MCF7; assay: Antiproliferative activity against human MCF7 cells after 24 hrs by SRB assay; type: functional, cell-based; settings: MCF7, 24 h
Summary of the method: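 MCF-7 cells are grown for 24 h with or without drug, then for a further 48 h. Total cell protein is measured by sulforhodamine B staining, and the IC₅₀ is derived from it.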

[2] = Inhibition of tubulin in rat A10 cells assessed as induction of cellular microtubule disassembly after 18 hrs by indirect immunofluorescence technique; type: cell-based; settings: A10, 18 h
Summary of the method: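 A-10 cells plated on glass coverslips and treated with compound at varying concentrations for 18 h. After fixation, microtubules immunostained with a β-tubulin antibody (indirect immunofluorescence) and nuclei stained with DAPI. Read by fluorescence microscopy. Percentage of cellular microtubule loss estimated visually across the concentration range.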

[3] = Inhibition of tubulin polymerization by turbidimetry
Summary of the method: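 Tubulin at 10 µM (1.0 mg/mL). Polymerization followed turbidimetrically at 350 nm in temperature-controlled spectrophotometers.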

Structure (SMILES) | IC50 [1] | EC50 [2] | IC50 [3]
COc1ccc(/C=C\c2cc(OC)c(OC)c(OC)c2)cc1O [COMBRETASTATIN A4] | 32 nM | < 25 nM | 
COc1ccc(C(=O)/C=C/c2cc(OC)c(OC)c(OC)c2)cc1O | > 2500 nM | 18000 nM | > 40000 nM
